Test results published in ChEMBL document CHEMBL1153403, “Design, synthesis, and evaluation of novel fluoroquinolone-aminoglycoside hybrid antibiotics” (J Med Chem, 2009).
In brackets after ≈: the same amount, converted by molar mass.

Key:
Assay type in all cases: functional
Escherichia coli [1] = experiment: Antibacterial activity against Escherichia coli R477-100 by double-microdilution method
Escherichia coli [2] = experiment: Antibacterial activity against Escherichia coli ATCC 25922 by double-microdilution method
Escherichia coli [3] = experiment: Antibacterial activity against kanamycin-resistant Escherichia coli AG100B expressing aminoglycosides resistant APH(3')-1 enzyme by double-microdilution method
Escherichia coli [4] = experiment: Antibacterial activity against kanamycin-resistant Escherichia coli AG100A expressing aminoglycosides resistant APH(3')-1 enzyme by double-microdilution method
Bacillus subtilis = experiment: Antibacterial activity against aminoglycosides-susceptible Bacillus subtilis ATCC 6633 by double-microdilution method
Staphylococcus aureus = experiment: Antibacterial activity against methicillin-resistant Staphylococcus aureus ATCC 43300 by double-microdilution method
Escherichia coli [5] = experiment: Antibacterial activity against Escherichia coli XL1-blue by double-microdilution method
Escherichia coli [6] = experiment: Antibacterial activity against aminoglycosides-resistant Escherichia coli XL1-blue harboring pSF815 expressing AAC(6')-APH(2'') enzyme by double-microdilution method
Escherichia coli [7] = experiment: Resistance index, MIC for aminoglycosides-resistant Escherichia coli XL1-blue harboring pSF815 expressing AAC(6')-APH(2'') enzyme to MIC for Escherichia coli XL1-blue
Outline: (§1)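 Ratio of MIC on the plasmid-bearing resistant strain to MIC on its background strain (pETSACG1 vs BL21; pET9d or pSF815 vs XL1 blue). MICs by NCCLS double microdilution from starting concentrations of 384 and 1.5 µg/mL, in duplicate, two to four experiments.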

Escherichia coli [8] = experiment: Antibacterial activity against aminoglycosides-resistant Escherichia coli XL1-blue harboring pET9d expressing APH(3')-1a enzyme by double-microdilution method
Escherichia coli [9] = experiment: Resistance index, MIC for aminoglycosides-resistant Escherichia coli XL1-blue harboring pET9d expressing APH(3')-1a enzyme to MIC for Escherichia coli XL1-blue; outline: as §1
Escherichia coli [10] = experiment: Antibacterial activity against Escherichia coli BL21 by double-microdilution method
Escherichia coli [11] = experiment: Antibacterial activity against aminoglycosides-resistant Escherichia coli BL21 harboring pETSACG1 expressing APH(3')-3a enzyme by double-microdilution method
Escherichia coli [12] = experiment: Resistance index, MIC for aminoglycosides-resistant Escherichia coli BL21 harboring pETSACG1 expressing APH(3')-3a enzyme to MIC for Escherichia coli BL21; outline: as §1

SMILES	MIC (Escherichia coli [1]) [µg/mL]	MIC (Escherichia coli [2]) [µg/mL]	MIC (Escherichia coli [3]) [µg/mL]	MIC (Escherichia coli [4]) [µg/mL]	MIC (Bacillus subtilis) [µg/mL]	MIC (Staphylococcus aureus) [µg/mL]	MIC (Escherichia coli [5]) [µg/mL]	MIC (Escherichia coli [6]) [µg/mL]	Ratio (Escherichia coli [7])	MIC (Escherichia coli [8]) [µg/mL]	Ratio (Escherichia coli [9])	MIC (Escherichia coli [10]) [µg/mL]	MIC (Escherichia coli [11]) [µg/mL]	Ratio (Escherichia coli [12])
NC[C@@H]1O[C@H](O[C@H]2[C@@H](O)[C@H](O[C@@H]3[C@@H](O)[C@H](N)C[C@H](N)[C@H]3O[C@H]3O[C@H](CN)[C@@H](O)[C@H](O)[C@H]3N)O[C@@H]2C(=O)Nc2ccc(-c3cn(CCN4CCN(c5cc6c(cc5F)c(=O)c(C(=O)O)cn6C5CC5)CC4)nn3)cc2)[C@H](N)[C@@H](O)[C@@H]1O	12 (≈ 10.6 µM)	6 (≈ 5.32 µM)	24 (≈ 21.3 µM)	0.75 (≈ 0.665 µM)	6 (≈ 5.32 µM)	48 (≈ 42.5 µM)								
NC[C@@H]1O[C@H](O[C@H]2[C@@H](O)[C@H](O[C@@H]3[C@@H](O)[C@H](N)C[C@H](N)[C@H]3O[C@H]3O[C@H](CN)[C@@H](O)[C@H](O)[C@H]3N)O[C@@H]2C(=O)Nc2ccc(-c3cn(CCCCN4CCN(c5cc6c(cc5F)c(=O)c(C(=O)O)cn6C5CC5)CC4)nn3)cc2)[C@H](N)[C@@H](O)[C@@H]1O	12 (≈ 10.4 µM)	6 (≈ 5.19 µM)	24 (≈ 20.8 µM)	1.5 (≈ 1.3 µM)	6 (≈ 5.19 µM)	24 (≈ 20.8 µM)								
NC[C@@H]1O[C@H](O[C@H]2[C@@H](O)[C@H](O[C@@H]3[C@@H](O)[C@H](N)C[C@H](N)[C@H]3O[C@H]3O[C@H](CN)[C@@H](O)[C@H](O)[C@H]3N)O[C@@H]2C(=O)NCc2cn(Cc3cccc(CN4CCN(c5cc6c(cc5F)c(=O)c(C(=O)O)cn6C5CC5)CC4)c3)nn2)[C@H](N)[C@@H](O)[C@@H]1O	6 (≈ 5.25 µM)	6 (≈ 5.25 µM)	12 (≈ 10.5 µM)	0.75 (≈ 0.657 µM)	3 (≈ 2.63 µM)	6 (≈ 5.25 µM)	6 (≈ 5.25 µM)	24 (≈ 21 µM)	4	6 (≈ 5.25 µM)	1	0.4 (≈ 0.35 µM)	0.4 (≈ 0.35 µM)	1
NC[C@@H]1O[C@H](O[C@H]2[C@@H](O)[C@H](O[C@@H]3[C@@H](O)[C@H](N)C[C@H](N)[C@H]3O[C@H]3O[C@H](CN)[C@@H](O)[C@H](O)[C@H]3N)O[C@@H]2C(=O)Nc2ccc(-c3cn(CCOCCN4CCN(c5cc6c(cc5F)c(=O)c(C(=O)O)cn6C5CC5)CC4)nn3)cc2)[C@H](N)[C@@H](O)[C@@H]1O	24 (≈ 20.5 µM)	12 (≈ 10.2 µM)	12 (≈ 10.2 µM)	1.5 (≈ 1.28 µM)	12 (≈ 10.2 µM)	24 (≈ 20.5 µM)								
NC[C@@H]1O[C@H](O[C@H]2[C@@H](O)[C@H](O[C@@H]3[C@@H](O)[C@H](N)C[C@H](N)[C@H]3O[C@H]3O[C@H](CN)[C@@H](O)[C@H](O)[C@H]3N)O[C@@H]2C(=O)Nc2ccc(-c3cn(CCCN4CCN(c5cc6c(cc5F)c(=O)c(C(=O)O)cn6C5CC5)CC4)nn3)cc2)[C@H](N)[C@@H](O)[C@@H]1O	6 (≈ 5.25 µM)	3 (≈ 2.63 µM)	12 (≈ 10.5 µM)	1.5 (≈ 1.31 µM)	6 (≈ 5.25 µM)	48 (≈ 42 µM)								
NC[C@@H]1O[C@H](O[C@H]2[C@@H](O)[C@H](O[C@@H]3[C@@H](O)[C@H](N)C[C@H](N)[C@H]3O[C@H]3O[C@H](CN)[C@@H](O)[C@H](O)[C@H]3N)O[C@@H]2C(=O)NCc2cn(CCCCCN3CCN(c4cc5c(cc4F)c(=O)c(C(=O)O)cn5C4CC4)CC3)nn2)[C@H](N)[C@@H](O)[C@@H]1O	24 (≈ 21.7 µM)	6 (≈ 5.41 µM)	24 (≈ 21.7 µM)	1.5 (≈ 1.35 µM)	12 (≈ 10.8 µM)	48 (≈ 43.3 µM)								
NC[C@@H]1O[C@H](O[C@H]2[C@@H](O)[C@H](O[C@@H]3[C@@H](O)[C@H](N)C[C@H](N)[C@H]3O[C@H]3O[C@H](CN)[C@@H](O)[C@H](O)[C@H]3N)O[C@@H]2C(=O)NCc2cn(CCCN3CCN(c4cc5c(cc4F)c(=O)c(C(=O)O)cn5C4CC4)CC3)nn2)[C@H](N)[C@@H](O)[C@@H]1O	12 (≈ 11.1 µM)	6 (≈ 5.55 µM)	12 (≈ 11.1 µM)	1.5 (≈ 1.39 µM)	6 (≈ 5.55 µM)	48 (≈ 44.4 µM)								
